Values after ≈ are worked out from the molar mass of the structure shown.
How the values were obtained:
[1] = test system: Candida parapsilosis; assay: Antifungal activity against azole-susceptible Candida parapsilosis ATCC 90018 assessed as reduction in fungal growth incubated for 48 hrs by broth microdilution method; format: functional; settings: Lodderomyces parapsilosis, ATCC 90018, 48 h
How it was run: (§1)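 CLSI broth microdilution in RPMI 1640 with MOPS at pH 7.0. Inoculum taken from 24-h Sabouraud subcultures, final 0.5-2.5×10^3 cfu/ml. Compounds in DMSO, twofold series 1024-0.125 µg/ml final. Incubated 48 h at 35 °C. MIC is the lowest concentration giving complete inhibition of visible growth. Fluconazole served as the reference.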

[2] = test system: Candida albicans; assay: Antifungal activity against azole-susceptible Candida albicans ATCC 90028 assessed as reduction in fungal growth incubated for 48 hrs by broth microdilution method; format: functional; settings: ATCC 90028, 48 h; how it was run: as §1
[3] = test system: Candida tropicalis; assay: Antifungal activity against azole-resistant Candida tropicalis assessed as reduction in fungal growth incubated for 48 hrs by broth microdilution method; format: functional
How it was run: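 CLSI broth microdilution in RPMI 1640 (glutamine, no bicarbonate) buffered to pH 7.0 with MOPS. Azole-resistant clinical C. tropicalis isolate, stored at -80 °C in glycerol, subcultured twice on Sabouraud dextrose agar. Inoculum from 24-h subcultures, final 0.5 to 2.5×10^3 cfu/ml. Compounds in DMSO, twofold final 1024–0.125 µg/ml. Incubated 35 °C, 48 h. MIC = lowest concentration fully inhibiting visible growth.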

[4] = test system: Pichia kudriavzevii; assay: Antifungal activity against azole-susceptible Candida krusei ATCC 6258 assessed as reduction in fungal growth incubated for 48 hrs by broth microdilution method; format: functional; settings: ATCC 6258, 48 h; how it was run: as §1
[5] = test system: Candida albicans; assay: Antibiofilm activity against Candida albicans SC5314 assessed as inhibition of biofilm formation by turbidity based visual inspection method; format: functional
How it was run: (§2)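 C. albicans SC5314 biofilms grown on a 96-peg lid (Calgary device, MBEC protocol) from 10^6 cfu/ml inoculum for 24 h at 37 °C. Pegs rinsed in 0.9% saline, then challenged 24 h at 35 °C with twofold dilutions, 512-0.5 µg/ml. MBIC: no well turbidity by visual inspection. MBEC: pegs sonicated into RPMI/2% glucose, regrowth overnight, OD 550 nm plus visual turbidity.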

[6] = test system: Candida albicans; assay: Disruption of Candida albicans SC5314 pre-formed mature biofilm assessed as reduction in biofilm biomass incubated for 24 hrs by spectrophotometry; format: functional; how it was run: as §2
[7] = test system: U-937; assay: Cytotoxicity against human U937 cells assessed as cell viability at 0.125 to 32 ug/ml incubated for 24 to 48 hrs by MTT assay; format: cell-based
How it was run: (§3)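 MTT assay on U937 monocytic cells, 4×10³ cells/well, in RPMI-1640 with 10% FBS. Eight concentrations, 0.125-32 µg/ml, DMSO ≤0.32% v/v, each in triplicate. Exposure 24 or 48 h at 37 °C, 5% CO₂, then MTT for 4 h. Formazan dissolved in SDS/DMF, absorbance read at 570 nm. Viability calculated relative to untreated cells.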

[8] = test system: Candida albicans; assay: Antifungal activity against Candida albicans by broth dilution assay; format: functional; how it was run: as §1
[9] = Cytotoxicity against human U937 cells assessed as cell viability at >= 8 ug/ml incubated for 24 to 48 hrs by MTT assay; format: cell-based, U-937; settings: read-out: Activity; how it was run: as §3

SMILES | MIC [1] | MIC [2] | MIC [3] | MIC [4] | MBIC [5] | MBEC [6] | Activity [7] | MIC [8] | viability [9]
Cl.O=C(OC(Cn1ccnc1)c1ccc(Cl)cc1Cl)C1CCCCC1 (racemic) | 4 µg/mL | 8 µg/mL | 16 µg/mL | 32 µg/mL |  |  |  |  | 
O=C(Cn1ccnc1)c1ccc(Cl)cc1Cl | 32 µg/mL (≈ 125 µM) | 128 µg/mL (≈ 502 µM) |  | 256 µg/mL (≈ 1000 µM) |  |  |  |  | 
O/N=C(\Cn1ccnc1)c1ccc(Cl)cc1Cl | 32 µg/mL (≈ 118 µM) | 32 µg/mL (≈ 118 µM) |  | 256 µg/mL (≈ 948 µM) |  |  |  |  | 
Cl.O=C(O/N=C(\Cn1ccnc1)c1ccc(Cl)cc1Cl)c1ccc([N+](=O)[O-])cc1 | 16 µg/mL | 64 µg/mL |  | 64 µg/mL |  |  |  |  | 
COc1ccc(C(=O)O/N=C(\Cn2ccnc2)c2ccc(Cl)cc2Cl)cc1 | 1 µg/mL (≈ 2.47 µM) | 0.5 µg/mL (≈ 1.24 µM) | 64 µg/mL (≈ 158 µM) | 1 µg/mL (≈ 2.47 µM) | 2 µg/mL | 512 µg/mL | Non-Toxic |  | 
CCc1ccc(C(=O)O/N=C(\Cn2ccnc2)c2ccc(Cl)cc2Cl)cc1.Cl | 128 µg/mL | 128 µg/mL | 8 µg/mL | 256 µg/mL |  |  |  |  | 
Cl.O=C(OC(Cn1ccnc1)c1ccc(Cl)cc1Cl)c1ccc(C(F)(F)F)cc1 (racemic) | 256 µg/mL | 256 µg/mL |  | 256 µg/mL |  |  |  |  | 
CC(C)(C)c1ccc(C(=O)OC(Cn2ccnc2)c2ccc(Cl)cc2Cl)cc1.Cl (racemic) | 128 µg/mL | 128 µg/mL |  | 256 µg/mL |  |  |  | 10 µg/mL | 
Cl.O=C(OC(Cn1ccnc1)c1ccc(Cl)cc1Cl)c1ccc2ccccc2c1 (racemic) | 1 µg/mL | 1 µg/mL | 1 µg/mL | 2 µg/mL | 0.5 µg/mL | 256 µg/mL | Non-Toxic |  | 
OC(Cn1cncn1)(Cn1cncn1)c1ccc(F)cc1F [FLUCONAZOLE] | 0.5 µg/mL (≈ 1.63 µM) | 0.5 µg/mL (≈ 1.63 µM) | 512 µg/mL (≈ 1670 µM) | 32 µg/mL (≈ 104 µM) |  |  |  |  | 
OC(Cn1ccnc1)c1ccc(Cl)cc1Cl (stereo not given) | 4 µg/mL (≈ 15.6 µM) | 8 µg/mL (≈ 31.1 µM) | 256 µg/mL (≈ 996 µM) | 128 µg/mL (≈ 498 µM) |  |  |  |  | 
CC(C)c1ccc(C(=O)O/N=C(\Cn2ccnc2)c2ccc(Cl)cc2Cl)cc1.Cl | 16 µg/mL | 16 µg/mL |  | 32 µg/mL |  |  |  |  | 
O=C(O/N=C(\Cn1ccnc1)c1ccc(Cl)cc1Cl)C1CCCCC1 | 64 µg/mL (≈ 168 µM) | 64 µg/mL (≈ 168 µM) |  | 64 µg/mL (≈ 168 µM) |  |  |  |  | 
Cl.N#Cc1ccc(C(=O)OC(Cn2ccnc2)c2ccc(Cl)cc2Cl)cc1 (racemic) | 4 µg/mL | 8 µg/mL | 16 µg/mL | 64 µg/mL |  |  |  |  | 
COc1ccc(C(=O)OC(Cn2ccnc2)c2ccc(Cl)cc2Cl)cc1.Cl (racemic) | 1 µg/mL | 2 µg/mL | 4 µg/mL | 16 µg/mL | 1 µg/mL | 256 µg/mL |  |  | 
Cl.O=C(OC(Cn1ccnc1)c1ccc(Cl)cc1Cl)c1cc2ccccc2[nH]1 (racemic) | 0.25 µg/mL | 0.125 µg/mL | 1 µg/mL | 0.5 µg/mL | 2 µg/mL | 128 µg/mL | Non-Toxic |  | 
Cl.O=C(CCC(=O)c1ccccc1)OC(Cn1ccnc1)c1ccc(Cl)cc1Cl (racemic) | 8 µg/mL | 16 µg/mL |  | 32 µg/mL |  |  |  |  | 
Cl.O=C(O/N=C(\Cn1ccnc1)c1ccc(Cl)cc1Cl)c1cc2ccccc2[nH]1 | 128 µg/mL | 128 µg/mL | 256 µg/mL | 256 µg/mL |  |  |  |  | 
CC(C)(C)OC(=O)NCCCC(=O)OC(Cn1ccnc1)c1ccc(Cl)cc1Cl.Cl (racemic) | 16 µg/mL | 8 µg/mL |  | 128 µg/mL |  |  |  |  | 
Cl.O=C(O/N=C(\Cn1ccnc1)c1ccc(Cl)cc1Cl)c1ccc(Cl)cc1Cl | 64 µg/mL | 64 µg/mL |  | 64 µg/mL |  |  |  |  | 
O=C(OC(Cn1ccnc1)c1ccc(Cl)cc1Cl)c1ccc(-c2ccc(-c3ccccc3)cc2)cc1 (racemic) | 256 µg/mL (≈ 499 µM) | 256 µg/mL (≈ 499 µM) |  | 256 µg/mL (≈ 499 µM) |  |  |  |  | 
O=C(/C=C/c1ccccc1)O/N=C(\Cn1ccnc1)c1ccc(Cl)cc1Cl | 2 µg/mL (≈ 5 µM) | 2 µg/mL (≈ 5 µM) | 64 µg/mL (≈ 160 µM) | 4 µg/mL (≈ 9.99 µM) | 128 µg/mL | 512 µg/mL |  |  | 

SMILES | MIC [1] | MIC [2] | MIC [3] | MIC [4] | MBIC [5] | MBEC [6] | Activity [7] | MIC [8] | viability [9]
Cl.O=C(OC(Cn1ccnc1)c1ccc(Cl)cc1Cl)c1ccc(Cl)cc1Cl (racemic) | 128 µg/mL | 128 µg/mL |  | 256 µg/mL |  |  |  | 300 µg/mL | 
Cl.O=C(OC(Cn1ccnc1)c1ccc(Cl)cc1Cl)c1ccc([N+](=O)[O-])cc1 (racemic) | 4 µg/mL | 8 µg/mL | 8 µg/mL | 32 µg/mL |  |  |  | > 300 µg/mL | 
Cl.O=C(OC(Cn1ccnc1)c1ccc(Cl)cc1Cl)c1ccc(-c2ccccc2)cc1 (racemic) | 0.25 µg/mL | 0.25 µg/mL | 512 µg/mL | 1 µg/mL | 2 µg/mL | 256 µg/mL |  |  | < 80%
Cl.O=C(O/N=C(\Cn1ccnc1)c1ccc(Cl)cc1Cl)c1ccc(-c2ccc(-c3ccccc3)cc2)cc1 | 128 µg/mL | 128 µg/mL |  | 256 µg/mL |  |  |  |  | 
CC(C)c1ccc(C(=O)OC(Cn2ccnc2)c2ccc(Cl)cc2Cl)cc1.Cl (racemic) | 128 µg/mL | 256 µg/mL |  | 128 µg/mL |  |  |  |  | 
O=C(O/N=C(\Cn1ccnc1)c1ccc(Cl)cc1Cl)c1ccccc1 | 32 µg/mL (≈ 85.5 µM) | 32 µg/mL (≈ 85.5 µM) |  | 32 µg/mL (≈ 85.5 µM) |  |  |  |  | 
Cl.O=C(OC(Cn1ccnc1)c1ccc(Cl)cc1Cl)c1ccc(N2CCOCC2)cc1 (racemic) | 32 µg/mL | 16 µg/mL |  | 256 µg/mL |  |  |  |  | 
Cl.O=C(/C=C/c1ccccc1)OC(Cn1ccnc1)c1ccc(Cl)cc1Cl (racemic) | 1 µg/mL | 0.5 µg/mL | 4 µg/mL | 1 µg/mL | 0.5 µg/mL | 64 µg/mL | Non-Toxic |  | 
Cl.O=C(O/N=C(\Cn1ccnc1)c1ccc(Cl)cc1Cl)c1ccc(Cl)cc1 | 32 µg/mL | 32 µg/mL |  | 64 µg/mL |  |  |  |  | 
CCc1ccc(C(=O)OC(Cn2ccnc2)c2ccc(Cl)cc2Cl)cc1.Cl (racemic) | 256 µg/mL | 256 µg/mL |  | 256 µg/mL |  |  |  |  | 
Cl.O=C(OC(Cn1ccnc1)c1ccc(Cl)cc1Cl)C1CCCC1 (racemic) | 2 µg/mL | 1 µg/mL | 8 µg/mL | 16 µg/mL | 32 µg/mL | >1024 µg/mL |  |  | 
CSc1ccc(C(=O)O/N=C(\Cn2ccnc2)c2ccc(Cl)cc2Cl)cc1.Cl | 2 µg/mL | 2 µg/mL | 16 µg/mL | 64 µg/mL | 2 µg/mL | 256 µg/mL |  |  | 
Cc1ccc(C(=O)O/N=C(\Cn2ccnc2)c2ccc(Cl)cc2Cl)cc1 | 256 µg/mL (≈ 659 µM) | 128 µg/mL (≈ 330 µM) |  | 256 µg/mL (≈ 659 µM) |  |  |  |  | 
CC(C)(C)c1ccc(C(=O)O/N=C(\Cn2ccnc2)c2ccc(Cl)cc2Cl)cc1 | 4 µg/mL (≈ 9.3 µM) | 4 µg/mL (≈ 9.3 µM) | 64 µg/mL (≈ 149 µM) | 4 µg/mL (≈ 9.3 µM) | 128 µg/mL | 256 µg/mL |  |  | 
O=C(O/N=C(\Cn1ccnc1)c1ccc(Cl)cc1Cl)c1ccc(-c2ccccc2)cc1 | 1 µg/mL (≈ 2.22 µM) | 1 µg/mL (≈ 2.22 µM) | 256 µg/mL (≈ 568 µM) | 1 µg/mL (≈ 2.22 µM) | 16 µg/mL | 256 µg/mL | Non-Toxic |  | 
CSc1ccc(C(=O)OC(Cn2ccnc2)c2ccc(Cl)cc2Cl)cc1.Cl (racemic) | 16 µg/mL | 8 µg/mL |  | 28 µg/mL |  |  |  |  | 
Cl.O=C(CCCc1ccccc1)OC(Cn1ccnc1)c1ccc(Cl)cc1Cl (racemic) | 2 µg/mL | 2 µg/mL | 32 µg/mL | 8 µg/mL | 0.5 µg/mL | 64 µg/mL |  |  | 
N#Cc1ccc(C(=O)O/N=C(\Cn2ccnc2)c2ccc(Cl)cc2Cl)cc1 | 64 µg/mL (≈ 160 µM) | 128 µg/mL (≈ 321 µM) |  | 64 µg/mL (≈ 160 µM) |  |  |  |  | 
Cl.O=C(O/N=C(\Cn1ccnc1)c1ccc(Cl)cc1Cl)c1ccc2ccccc2n1 | 256 µg/mL | 128 µg/mL |  | 256 µg/mL |  |  |  |  | 
Cl.O=C(O/N=C(\Cn1ccnc1)c1ccc(Cl)cc1Cl)c1ccc2ccccc2c1 | 256 µg/mL | 256 µg/mL |  | 256 µg/mL |  |  |  |  | 
C[C@@H]1[C@H](O)[C@@H](C)/C=C/C=C/C=C/C=C/C=C/C=C/C=C/[C@H](O[C@@H]2O[C@H](C)[C@@H](O)[C@H](N)[C@@H]2O)C[C@@H]2O[C@](O)(C[C@@H](O)C[C@@H](O)[C@H](O)CC[C@@H](O)C[C@@H](O)CC(=O)O[C@H]1C)C[C@H](O)[C@H]2C(=O)O [AMPHOTERICIN B] |  |  |  |  | 4 µg/mL | 256 µg/mL |  |  | 
